Assay results published in ChEMBL document CHEMBL1275429, “Pharmacodynamic characterization of ceftobiprole in experimental pneumonia caused by phenotypically diverse Staphylococcus aureus strains” (Antimicrob Agents Chemother, 2008).
In brackets after ≈: the same amount, converted by molar mass.

Key:
[1] = fT>MIC required for stasis inhibition of hospital acquired methicillin-resistant Staphylococcus aureus 152 infection in neutropenic BALB/cAnNCr mouse; assay type: functional
How it was run: (§1)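 Same neutropenic murine pneumonia model, with 24-h lung log10 CFU change (5 mice per group; 1–25 mg/kg s.c., 1–5 times daily). […] ED50, ED80 and stasis exposures were taken from a sigmoid Emax fit for each isolate.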

[2] = Elimination half life in neutropenic BALB/cAnNCr mouse infected with Staphylococcus aureus at 2.5 mg/kg, sc administered as single dose after 6 hrs of infection; assay type: ADME, organism-based; design: dose 2.5 mg/kg, route subcutaneous; settings: in vivo
How it was run: (§2)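 Female BALB/cAnNCr mice (7-9 weeks, 15-22 g) made neutropenic with cyclophosphamide, 250 mg/kg i.p. on day -4 and 100 mg/kg i.p. on day -1. Infected by oral aspiration of HA-MRSA 56 (10^7 CFU/ml in 3% mucin/saline). Single s.c. dose in sterile water given 6 h post-challenge. Plasma (EDTA, citric acid-stabilized) taken at 0.25-4 h, six mice per time point. Assayed by validated HPLC (LOQ 0.01 µg/ml); one-compartment analysis.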

[3] = Tmax in neutropenic BALB/cAnNCr mouse infected with Staphylococcus aureus at 10 mg/kg, sc administered as single dose after 6 hrs of infection; assay type: ADME, organism-based; design: dose 10 mg/kg, route subcutaneous; settings: in vivo
How it was run: (§3)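 Neutropenic female mice (cyclophosphamide i.p. 250 mg/kg day −4, 100 mg/kg day −1) with HA-MRSA 56 pneumonia (oral inoculum, 10^7 CFU/ml in 3% mucin). Single s.c. dose in sterile water. Plasma by intracardiac puncture at 0.25–4 h, six mice per time point, stabilized with citric acid. Assayed by validated HPLC (LOQ 0.01 µg/ml). Parameters from one-compartment analysis.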

[4] = AUC (0 to infinity) in neutropenic BALB/cAnNCr mouse infected with Staphylococcus aureus at 2.5 mg/kg, sc administered as single dose after 6 hrs of infection; assay type: ADME, organism-based; design: time infinity, dose 2.5 mg/kg, route subcutaneous; settings: plasma; how it was run: as §2
[5] = Cmax in neutropenic BALB/cAnNCr mouse infected with Staphylococcus aureus at 1 mg/kg, sc administered as single dose after 6 hrs of infection; assay type: ADME, organism-based; design: dose 1 mg/kg, route subcutaneous; settings: in vivo; how it was run: as §3
[6] = fT>MIC required for 50% inhibition of methicillin-susceptible Staphylococcus aureus 25923 infection in neutropenic BALB/cAnNCr mouse; assay type: functional
[7] = AUC (0 to infinity) in neutropenic BALB/cAnNCr mouse infected with Staphylococcus aureus at 1 mg/kg, sc administered as single dose after 6 hrs of infection; assay type: ADME, organism-based; design: time infinity, dose 1 mg/kg, route subcutaneous; settings: plasma; how it was run: as §3
Staphylococcus aureus [8] = assay: Antimicrobial activity against community acquired methicillin-resistant Staphylococcus aureus 146 by broth microdilution method; assay type: functional
How it was run: (§4)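 Broth microdilution run in triplicate following CLSI guidelines. Isolates were stored at –80°C in double-strength skim milk and subcultured twice on Trypticase soy agar with 5% sheep blood before testing.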

Staphylococcus aureus [9] = assay: Antimicrobial activity against hospital acquired methicillin-resistant Staphylococcus aureus 56 by broth microdilution method; assay type: functional; how it was run: as §4
Staphylococcus aureus [10] = assay: Antimicrobial activity against community acquired methicillin-resistant Staphylococcus aureus 144 infected in BALB/cAnNCr mouse assessed as decrease in bacterial density in lungs at 1 to 25 mg/kg, sc administered as 1 to 5 times/day after 24 hrs […] relative to control; assay type: functional; settings: route subcutaneous
How it was run: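 Female BALB/cAnNCr mice (7–9 weeks) were made neutropenic with cyclophosphamide i.p. at 250 mg/kg on day −4 and 100 mg/kg on day −1. Under isoflurane, mice received an oral inoculum in 3% mucin/saline, with nostrils blocked until aspiration. Drug (1–25 mg/kg s.c., once to five times daily, water vehicle) or sham started 6 h post-inoculation. Lungs were harvested at 24 h, homogenized and plated on blood and Columbia agar at 35°C. Mean log10 CFU/ml was compared with the 0-h untreated baseline; 5 mice per group.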

Mus musculus = assay: Volume of distribution in neutropenic BALB/cAnNCr mouse infected with Staphylococcus aureus at 2.5 mg/kg, sc administered as single dose after 6 hrs of infection; assay type: ADME, organism-based; design: dose 2.5 mg/kg, route subcutaneous; settings: in vivo; how it was run: as §2
Staphylococcus aureus [11] = assay: Antimicrobial activity against Staphylococcus aureus infected in BALB/cAnNCr mouse assessed as decrease in bacterial density in lungs relative to control at 1 to 25 mg/kg, sc administered as 1 to 5 times/day after 24 hrs […]; assay type: functional; settings: dose mg/kg 1-5; route subcutaneous
How it was run: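 Neutropenic mice given oral S. aureus inoculum (10^7 CFU/ml in 3% mucin). s.c. dosing of 1–25 mg/kg, once to five times daily, began 6 h post-infection and ran 24 h, five mice per group, with sham-treated controls. Lung homogenates were plated on blood and Columbia agar at 35°C up to 48 h. Log10 CFU/ml at 24 h was compared with untreated controls.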

[12] = Elimination clearance in neutropenic BALB/cAnNCr mouse infected with Staphylococcus aureus at 2.5 mg/kg, sc administered as single dose after 6 hrs of infection; assay type: ADME, organism-based; design: dose 2.5 mg/kg, route subcutaneous; settings: in vivo; how it was run: as §2
[13] = fT>MIC required for 80% inhibition of community acquired methicillin-resistant Staphylococcus aureus 146 infection in neutropenic BALB/cAnNCr mouse; assay type: functional; how it was run: as §1
[14] = fAUC/MIC required for 50% inhibition of Staphylococcus aureus infection in neutropenic BALB/cAnNCr mouse; assay type: functional
[15] = fT>MIC in neutropenic BALB/cAnNCr mouse plasma infected with Staphylococcus aureus at 1 to 25 mg/kg, sc administered 1 to 5 times/day after 24 hrs HPLC; assay type: functional; settings: route subcutaneous
How it was run: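 Exposure indices used free plasma drug, correcting with 19% mouse protein binding supplied by the sponsor. The regimens were s.c. 1–25 mg/kg given 1–5 times daily for 24 h to neutropenic mice with S. aureus pneumonia. MICs were determined in triplicate by CLSI broth microdilution. PK came from the single-dose HPLC study.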

[16] = fT>MIC required for stasis inhibition of hospital acquired methicillin-resistant Staphylococcus aureus 56 infection in neutropenic BALB/cAnNCr mouse; assay type: functional; how it was run: as §1
[17] = Elimination half life in neutropenic BALB/cAnNCr mouse infected with Staphylococcus aureus at 10 mg/kg, sc administered as single dose after 6 hrs of infection; assay type: ADME, organism-based; design: dose 10 mg/kg, route subcutaneous; settings: in vivo; how it was run: as §3
Staphylococcus aureus [18] = assay: Antimicrobial activity against methicillin-susceptible Staphylococcus aureus ATCC 25923 by broth microdilution method; assay type: functional; how it was run: as §4
[19] = fT>MIC required for 50% inhibition of community acquired Staphylococcus aureus 144 infection in neutropenic BALB/cAnNCr mouse; assay type: functional; how it was run: as §1

## Nc1nc(/C(=N/O)C(=O)N[C@@H]2C(=O)N3C(C(=O)O)=C(/C=C4\CCN([C@@H]5CCNC5)C4=O)CS[C@H]23)ns1 [CEFTOBIPROLE]
[1]
  fT>MIC: 13.4%
[2]
  half-life: 27 min
[3]
  Tmax: 9 min
[4]
  AUC(0-inf): 2570 ng·h/mL
[5]
  Cmax: 1740 ng/mL
[6]
  fT>MIC: 8.1%
[7]
  AUC(0-inf): 1840 ng·h/mL
Staphylococcus aureus [8]
  MIC: 2 µg/mL (≈ 3.74 µM)
Staphylococcus aureus [9]
  MIC: 1 µg/mL (≈ 1.87 µM)
Staphylococcus aureus [10]
  log10cfu: 2.9
Mus musculus
  Vd: 0.63 L/kg
Staphylococcus aureus [11]
  log10cfu: 2.5
[12]
  CL/F: 16.2 mL/min/kg
[13]
  fT>MIC: 6%
[14]
  fAUC/MIC: 3
[15]
  fT>MIC: 3%
[16]
  fT>MIC: 13.1%
[17]
  half-life: 25.2 min
Staphylococcus aureus [18]
  MIC: 0.25 µg/mL (≈ 0.468 µM)
[19]
  fT>MIC: 13.8%
